pIC50: −log10 of the molar value.
Tests used:
K562 = assay: Cytotoxicity against human K562 cells assessed as cell growth at 0.001 uM after 48 hrs by sulforhodamine B assay; assay type: functional; details: K562, 48 h, read-out: Activity
Malme-3M [1] = assay: Cytotoxicity against human MALME-3M cells assessed as cell growth at 1 uM after 48 hrs by sulforhodamine B assay; assay type: functional; details: read-out: Activity
ACHN = assay: Cytotoxicity against human ACHN cells assessed as cell growth at 1 uM after 48 hrs by sulforhodamine B assay; assay type: functional; details: read-out: Activity
Outline: (§1)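 Cells grown in RPMI 1640 with 5% FBS and 2 mM L-glutamine, seeded at 5,000–40,000 cells/well by doubling time. Time-zero plates TCA-fixed after 24 h. Five concentrations (10-fold or half-log dilutions from DMSO stock) added; 48 h at 37 °C, 5% CO2. Cold TCA fixation (final 10%, 60 min, 4 °C), 0.4% SRB stain, dye solubilized in 10 mM trizma base, A515.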

HCT-116 = assay: Growth inhibition of human HCT116 cells after 48 hrs by sulforhodamine B assay; assay type: functional, cell-based; details: HCT-116, 48 h; for CC50: read-out: LC50 (the source's name)
Outline: (§2)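 Cells grown in RPMI 1640 with 5% FBS and 2 mM L-glutamine, seeded at 5,000–40,000 cells/well according to doubling time. After 24 h, time-zero plates are TCA-fixed. Five concentrations (10-fold or ½log dilutions, DMSO stocks) are applied for 48 h at 37 °C, 5% CO₂. Cells are TCA-fixed, SRB-stained and read at 515 nm. IC₅₀ is taken from [(Ti−Tz)/(C−Tz)]×100 = 50.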

NCI-H460 [2] = assay: Growth inhibition of human NCI-H460 cells after 48 hrs by sulforhodamine B assay; assay type: functional, cell-based; details: NCI-H460, 48 h; for CC50: read-out: LC50 (the source's name); outline: as §2
SF-268 [3] = assay: Cytotoxicity against human SF268 cells assessed as cell growth at 100 nM after 48 hrs by sulforhodamine B assay; assay type: functional; details: SF-268, 48 h, read-out: Activity
UACC-62 = assay: Cytotoxicity against human UACC62 cells assessed as cell growth at 10 uM after 48 hrs by sulforhodamine B assay; assay type: functional; details: UACC-62, 48 h, read-out: Activity
NCI-H522 = assay: Cytotoxicity against human NCI-H522 cells assessed as cell growth at 0.01 uM after 48 hrs by sulforhodamine B assay; assay type: functional; details: NCI-H522, 48 h, read-out: Activity
OVCAR-5 = assay: Cytotoxicity against human OVCAR5 cells assessed as cell growth at 10 uM after 48 hrs by sulforhodamine B assay; assay type: functional; details: OVCAR-5, 48 h, read-out: Activity
U-251 [4] = assay: Cytotoxicity against human U251 cells assessed as cell growth at 100 nM after 48 hrs by sulforhodamine B assay; assay type: functional; details: U-251, 48 h, read-out: Activity
KM12 = assay: Cytotoxicity against human KM12 cells assessed as cell growth at 100 nM after 48 hrs by sulforhodamine B assay; assay type: functional; details: KM12, 48 h, read-out: Activity
IGROV-1 = assay: Cytotoxicity against human IGROV1 cells assessed as cell growth at 0.001 uM after 48 hrs by sulforhodamine B assay; assay type: functional; details: IGROV-1, 48 h, read-out: Activity
MOLT-4 = assay: Cytotoxicity against human MOLT4 cells assessed as cell growth at 1 uM after 48 hrs by sulforhodamine B assay; assay type: functional; details: MOLT-4, 48 h, read-out: Activity
Malme-3M [5] = assay: Cytotoxicity against human MALME-3M cells assessed as cell growth at 10 uM after 48 hrs by sulforhodamine B assay; assay type: functional; details: read-out: Activity
OVCAR-4 = assay: Cytotoxicity against human OVCAR4 cells assessed as cell growth at 0.01 uM after 48 hrs by sulforhodamine B assay; assay type: functional; details: OVCAR-4, 48 h, read-out: Activity
U-251 [6] = assay: Cytotoxicity against human U251 cells assessed as cell growth at 0.001 uM after 48 hrs by sulforhodamine B assay; assay type: functional; details: U-251, 48 h, read-out: Activity
SNB-19 = assay: Cytotoxicity against human SNB19 cells assessed as cell growth at 1 uM after 48 hrs by sulforhodamine B assay; assay type: functional; details: SNB-19, 48 h, read-out: Activity
SK-MEL-2 = assay: Cytotoxicity against human SK-MEL-2 cells assessed as cell growth at 0.01 uM after 48 hrs by sulforhodamine B assay; assay type: functional; details: SK-MEL-2, 48 h, read-out: Activity
OVCAR-8 = assay: Cytotoxicity against human OVCAR8 cells assessed as cell growth at 1 uM after 48 hrs by sulforhodamine B assay; assay type: functional; details: OVCAR-8, 48 h, read-out: Activity
LOX IMVI = assay: Cytotoxicity against human LOXIMVI cells assessed as cell growth at 100 nM after 48 hrs by sulforhodamine B assay; assay type: functional; details: read-out: Activity
BT-549 [7] = assay: Cytotoxicity against human BT549 cells assessed as cell growth at 0.001 uM after 48 hrs by sulforhodamine B assay; assay type: functional; details: BT-549, 48 h, read-out: Activity; outline: as §1
MDA-MB-468 = assay: Cytotoxicity against human MDA-MB-468 cells assessed as cell growth at 0.001 uM after 48 hrs by sulforhodamine B assay; assay type: functional; details: MDA-MB-468, 48 h, read-out: Activity
SNB-75 = assay: Cytotoxicity against human SNB75 cells assessed as cell growth at 100 nM after 48 hrs by sulforhodamine B assay; assay type: functional; details: SNB-75, 48 h, read-out: Activity
SF-268 [8] = assay: Cytotoxicity against human SF268 cells assessed as cell growth at 10 uM after 48 hrs by sulforhodamine B assay; assay type: functional; details: SF-268, 48 h, read-out: Activity
BT-549 [9] = assay: Cytotoxicity against human BT549 cells assessed as cell growth at 10 uM after 48 hrs by sulforhodamine B assay; assay type: functional; details: BT-549, 48 h, read-out: Activity; outline: as §1
A549 = assay: Cytotoxicity against human A549 cells assessed as cell growth at 100 nM after 48 hrs by sulforhodamine B assay; assay type: functional; details: A549, 48 h, read-out: Activity; outline: as §1
BT-549 [10] = assay: Cytotoxicity against human BT549 cells assessed as cell growth at 1 uM after 48 hrs by sulforhodamine B assay; assay type: functional; details: BT-549, 48 h, read-out: Activity; outline: as §1
SF-539 = assay: Cytotoxicity against human SF539 cells assessed as cell growth at 1 uM after 48 hrs by sulforhodamine B assay; assay type: functional; details: SF-539, 48 h, read-out: Activity
NCI-H460 [11] = assay: Cytotoxicity against human NCI-H460 cells assessed as cell growth at 0.01 uM after 48 hrs by sulforhodamine B assay; assay type: functional; details: NCI-H460, 48 h, read-out: Activity
UACC-257 = assay: Cytotoxicity against human UACC257 cells assessed as cell growth at 100 nM after 48 hrs by sulforhodamine B assay; assay type: functional; details: UACC-257, 48 h, read-out: Activity
TK-10 = assay: Cytotoxicity against human TK10 cells assessed as cell growth at 1 uM after 48 hrs by sulforhodamine B assay; assay type: functional; details: TK-10, 48 h, read-out: Activity
HT-29 = assay: Cytotoxicity against human HT-29 cells assessed as cell growth at 10 uM after 48 hrs by sulforhodamine B assay; assay type: functional; details: HT-29, 48 h, read-out: Activity
NCI/ADR-RES = assay: Cytotoxicity against human NCI/ADR-RES cells assessed as cell growth at 0.01 uM after 48 hrs by sulforhodamine B assay; assay type: functional; details: read-out: Activity

With CC(=O)Nc1cccc(-c2ccc(-c3ccnc(NC(=O)Nc4cc(C(F)(F)F)cc(C(F)(F)F)c4)n3)cn2)c1.Cl as the molecule, how does the growth at 0.001 µM (K562) read?
The growth at 0.001 µM was 93%.

What about the growth at 1 µM (Malme-3M [1]) of the same molecule?
Its growth at 1 µM is -50%.

What about the growth at 1 µM (ACHN) of the same molecule?
The growth at 1 µM was 20%.

And the GI50 (HCT-116)?
Its GI50 is 1600 nM.

And the pIC50 (HCT-116)?
Its pIC50 is 5.80.

What about the TGI (HCT-116) of the same molecule?
The TGI was 4.71 µM.

And the CC50 (HCT-116)?
The CC50 was 17.1 µM.

And the GI50 (NCI-H460 [2])?
Its GI50 is 2060 nM.

And the pIC50 (NCI-H460 [2])?
The pIC50 was 5.69.

What about the TGI (NCI-H460 [2]) of the same molecule?
The TGI was 7.07 µM.

What about the CC50 (NCI-H460 [2]) of the same molecule?
The CC50 was 59.7 µM.

What about the growth at 0.1 µM (SF-268 [3]) of the same molecule?
Its growth at 0.1 µM is 93%.

And the growth at 10 µM (UACC-62)?
Its growth at 10 µM is 100%.

And the growth at 0.01 µM (NCI-H522)?
The growth at 0.01 µM was 77%.

What about the growth at 10 µM (OVCAR-5) of the same molecule?
Its growth at 10 µM is -96%.

What about the growth at 0.1 µM (U-251 [4]) of the same molecule?
The growth at 0.1 µM was 85%.

What about the growth at 0.1 µM (KM12) of the same molecule?
The growth at 0.1 µM was 92%.

And the growth at 0.001 µM (IGROV-1)?
Its growth at 0.001 µM is 95%.

What about the growth at 1 µM (MOLT-4) of the same molecule?
The growth at 1 µM was 4%.

And the growth at 10 µM (Malme-3M [5])?
The growth at 10 µM was -49%.

What about the growth at 0.01 µM (OVCAR-4) of the same molecule?
The growth at 0.01 µM was 78%.

What about the growth at 0.001 µM (U-251 [6]) of the same molecule?
The growth at 0.001 µM was 98%.

And the growth at 1 µM (SNB-19)?
Its growth at 1 µM is 29%.

What about the growth at 0.01 µM (SK-MEL-2) of the same molecule?
The growth at 0.01 µM was 94%.

And the growth at 1 µM (OVCAR-8)?
Its growth at 1 µM is -25%.

What about the growth at 0.1 µM (LOX IMVI) of the same molecule?
Its growth at 0.1 µM is 81%.

What about the growth at 0.001 µM (BT-549 [7]) of the same molecule?
The growth at 0.001 µM was 100%.

What about the growth at 0.001 µM (MDA-MB-468) of the same molecule?
Its growth at 0.001 µM is 99%.

What about the growth at 0.1 µM (SNB-75) of the same molecule?
The growth at 0.1 µM was 67%.

And the growth at 10 µM (SF-268 [8])?
The growth at 10 µM was -50%.

What about the growth at 10 µM (BT-549 [9]) of the same molecule?
Its growth at 10 µM is -97%.

What about the growth at 0.1 µM (A549) of the same molecule?
Its growth at 0.1 µM is 58%.

And the growth at 1 µM (BT-549 [10])?
The growth at 1 µM was 43%.

What about the growth at 1 µM (SF-539) of the same molecule?
The growth at 1 µM was 37%.

What about the growth at 0.01 µM (NCI-H460 [11]) of the same molecule?
The growth at 0.01 µM was 93%.

What about the growth at 0.1 µM (UACC-257) of the same molecule?
The growth at 0.1 µM was 78%.

And the growth at 1 µM (TK-10)?
The growth at 1 µM was 80%.

And the growth at 10 µM (HT-29)?
Its growth at 10 µM is -64%.

And the growth at 0.01 µM (NCI/ADR-RES)?
Its growth at 0.01 µM is 94%.

What does the source list for CC(=O)c1ccccc1-c1ccc(-c2ccnc(NC(=O)Nc3cc(N4CCOCC4)cc(C(F)(F)F)c3)n2)cn1?
growth at 0.001 µM (K562): 81%; growth at 1 µM (Malme-3M [1]): 24%; growth at 1 µM (ACHN): 42%; GI50 (HCT-116): > 100000 nM; pIC50 (HCT-116): < 4.00; TGI (HCT-116): > 100 µM; CC50 (HCT-116): > 100 µM; GI50 (NCI-H460 [2]): > 100000 nM; pIC50 (NCI-H460 [2]): < 4.00; TGI (NCI-H460 [2]): > 100 µM; CC50 (NCI-H460 [2]): > 100 µM; growth at 0.1 µM (SF-268 [3]): 90%; growth at 10 µM (UACC-62): 63%; growth at 0.01 µM (NCI-H522): 103%; growth at 10 µM (OVCAR-5): 118%; growth at 0.1 µM (U-251 [4]): 93%; growth at 0.1 µM (KM12): 89%; growth at 0.001 µM (IGROV-1): 98%; growth at 1 µM (MOLT-4): 86%; growth at 10 µM (Malme-3M [5]): 61%; growth at 0.01 µM (OVCAR-4): 108%; growth at 0.001 µM (U-251 [6]): 93%; growth at 1 µM (SNB-19): 85%; growth at 0.01 µM (SK-MEL-2): 105%; growth at 1 µM (OVCAR-8): 41%; growth at 0.1 µM (LOX IMVI): 90%; growth at 0.001 µM (BT-549 [7]): 101%; growth at 0.001 µM (MDA-MB-468): 97%; growth at 0.1 µM (SNB-75): 89%; growth at 10 µM (SF-268 [8]): 44%; growth at 10 µM (BT-549 [9]): 46%; growth at 0.1 µM (A549): 92%; growth at 1 µM (BT-549 [10]): 21%; growth at 1 µM (SF-539): 45%; growth at 0.01 µM (NCI-H460 [11]): 110%; growth at 0.1 µM (UACC-257): 83%; growth at 1 µM (TK-10): 32%; growth at 10 µM (HT-29): 91%; growth at 0.01 µM (NCI/ADR-RES): 98%

From ChEMBL document CHEMBL1165943, “Design and synthesis of new anticancer pyrimidines with multiple-kinase inhibitory effect” (Bioorg Med Chem, 2010)
